Screening data from PubChem BioAssay.
Only some compounds are listed: those with a hit (about 0.89% of all), similar ones and a draw of the others.
beta cell repl: inducers of MIN6 beta-cell proliferation, primary screen, ATP luminescence, uHTS; MIN6 cells proliferation, ATPlite luminescence, 48 h; cells starved in 0.2% serum; 100% = growth in 10% serum; AID 2380, 2010; proliferation, % at 10 µM; 330,000 tested, 0.29% active;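 active = compounds whose signal lies at least 3.5 SD above the mean of all wells on their plate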;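 also: 0% = DMSO-treated cells in low-serum medium and 100% = 10% serum control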
T cell modulator: modulators of CD8 T cell-vesicle binding, primary screen, mouse 2C CD8+ T cells, flow cytometry; AID 2052, 2009; response (vesicle binding), % at 7 µM; 330,000 tested, 0.068% active; 2C CD8+ T cell-vesicle binding; hits give low values;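 active = response, share of CD8 T cells binding vesicles, and their 90th percentile fluorescence all below set limits, cut at about 80% in these data, passing the limit was not always enough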;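 also: values below 100% mean blocked vesicle binding to the CD8+ T cells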
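Incubation: binding step 1.5 h, 37 °C, antibody labelling 20 min, ice; system: murine 2C transgenic CD8+ T lymphocytes; technique: cytometric PE anti-B7-1 and Alexa647 anti-CD8 signals after 1% paraformaldehyde fixation; also added: QL9-charged Drosophila Ld/ICAM-1/B7-1 vesicles; control set: naked versus QL9-loaded vesicles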
NTR1 ag: agonists of human NTR1, primary screen, imaging, U2OS cells, beta-arrestin-GFP, high content | Neurotensin receptor type 1 (Homo sapiens), P30989 | NTR1-U2OS beta-arrestin-GFP spot imaging, agonist mode | activation, % at 20 µM | 330,000 tested, 0.17% active | AID 493036, 2011;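 active = activation at or above 40% of the spot to cytoplasm intensity ratio, with at least 20 cells analyzed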;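 also: 0% = DMSO without peptide and 100% = 100 nM NTR1 peptide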
Arr AP2 block: inhibitors of beta-arrestin/AP2 binding, primary screen, biochemical, GPCR trafficking, flow cytometry. inhibition, % at 10 µM. FITC-arrestin peptide / GST-AP2 beads; AP2 beta2 appendage carries R879A mutation. AID 504490, 2011. 340,000 tested, 0.31% active;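 active = inhibition above a set limit, near 3 SD of compounds lacking own fluorescence, cut at about 54% in these data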;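 also: plate controls were DMSO wells for no effect and 5 µM unlabelled arrestin peptide for full effect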
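Test system: GST-tagged AP2 beta2-adaptin appendage (R879A) on 4 µm glutathione beads; also added: fluorescein-tagged arrestin peptide at 50 nM final; timing: 12 min plus 1 h, RT; signal: flow cytometry, FL1 (488/535 nm); read-out: percent drop in bead-associated FITC signal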
V-ATPase pH: regulators of yeast V-ATPase proton pumping, primary screen, pHLuorin cytosolic pH fluorescence; S. cerevisiae; AID 504577, 2011; 350,000 tested, 0.37% active; response, % at 10 µM; in the data active = response mostly above about 7.3%, no sharp cut-off; inactive = mostly below about 5.4%; also: actives read high
Xi reactivation: activators of inactive X chromosome reactivation, primary screen, imaging, XiGFP fibroblasts, GFP high-content imaging, set 2; XiGFP mouse fibroblasts, % GFP-positive cells imaging, 3 d; cells co-treated with 5-aza-dC sensitizer; scaled so ellipticine positive control = 100%; activation, % at 7.58 µM; 360,000 tested, 0.055% active;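 active = mean normalized replicate activation at least 10% and every replicate at or above 10%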;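 also: 0% = median of on-plate neutral control wells and 100% = ellipticine 6 µM median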
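assay system = SV40-immortalized XiGFP fibroblast cells, line 68-5-11 | buffer or medium = DMEM plus 5-aza-dC sensitizer | doses = single-point pinned compound dosing | times = 3-day compound exposure, then 15 min fixation at room temperature | benchmarks = positive control ellipticine, 6 µM final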
Arr-AP2 CP1: inhibitors of arrestin peptide binding to AP2, confirmation, biochemical, cherry pick 1, flow cytometry beads. shares compounds with Arr AP2 block. GST-AP2 beads, FITC arrestin peptide binding; GST-fused beta2-adaptin appendage, R879A mutant. inhibition, % at 10 µM. AID 504908, 2011. 1,300 tested, 2% active;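 active = inhibition above a set limit, roughly 3 SD of non-fluorescent compound noise, cut at about 38% in these data; inactive = inhibition at or below that limit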;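 also: loss of bead fluorescence from 50 nM FITC arrestin peptide bound to appendage; 0% = negative control wells and 100% = excess unlabelled arrestin peptide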
Target sequence (P63010 whole entry, looked up, the tested form may be a part, one chain of several): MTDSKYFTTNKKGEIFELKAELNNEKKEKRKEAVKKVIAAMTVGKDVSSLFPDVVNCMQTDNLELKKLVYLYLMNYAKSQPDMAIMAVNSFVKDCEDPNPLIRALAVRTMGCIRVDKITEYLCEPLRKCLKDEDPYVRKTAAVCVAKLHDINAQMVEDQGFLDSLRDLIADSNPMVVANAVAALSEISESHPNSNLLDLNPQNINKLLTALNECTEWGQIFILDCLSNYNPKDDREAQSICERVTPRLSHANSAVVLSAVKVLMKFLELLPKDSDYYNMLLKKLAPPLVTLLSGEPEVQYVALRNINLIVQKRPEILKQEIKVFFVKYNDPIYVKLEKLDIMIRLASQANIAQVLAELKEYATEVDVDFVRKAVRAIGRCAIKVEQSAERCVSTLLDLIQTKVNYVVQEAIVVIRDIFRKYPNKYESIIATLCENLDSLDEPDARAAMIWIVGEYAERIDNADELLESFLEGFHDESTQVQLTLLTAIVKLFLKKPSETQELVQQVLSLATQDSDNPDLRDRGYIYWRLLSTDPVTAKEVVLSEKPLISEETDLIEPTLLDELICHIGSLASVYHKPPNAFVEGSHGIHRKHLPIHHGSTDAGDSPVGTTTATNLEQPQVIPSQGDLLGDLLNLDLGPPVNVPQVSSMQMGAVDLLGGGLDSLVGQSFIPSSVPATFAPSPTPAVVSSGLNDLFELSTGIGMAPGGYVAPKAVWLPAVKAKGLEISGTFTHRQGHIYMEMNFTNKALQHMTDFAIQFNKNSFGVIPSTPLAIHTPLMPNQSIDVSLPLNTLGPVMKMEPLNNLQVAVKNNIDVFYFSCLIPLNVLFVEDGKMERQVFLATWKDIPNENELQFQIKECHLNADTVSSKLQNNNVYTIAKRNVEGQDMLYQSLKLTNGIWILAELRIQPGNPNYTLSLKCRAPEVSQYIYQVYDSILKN
GST GSH counter: GST-fluorescein capture on glutathione beads, confirmation, artefact control for arrestin-AP2 inhibitor project, biochemical, cherry pick 1, flow cytometry; 1,300 tested, 2% active; shares compounds with Arr AP2 block; AID 588338, 2011; GST-fluorescein binding to GSH beads, fluorescence, counter-screen; inhibition, % at 10 µM;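 active = inhibition above 50%, about 3 SD of the inhibition seen with non-fluorescent compounds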;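 also: fluorescein maleimide labelled GST captured on 4 micron glutathione beads; higher means more loss of bead fluorescence from quenching or blocked binding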
* hit, by the source's call; / = not tested or not shown.

SMILES	beta cell repl	T cell modulator	NTR1 ag	Arr AP2 block	V-ATPase pH	Xi reactivation	Arr-AP2 CP1	GST GSH counter
COc1ccc(-c2noc(COc3ccc4c(c3)OCO4)n2)cc1	-2.6	700.0	0.0	-3.3	1.7	/	/	/
Cc1sc2nc(CN3CCOCC3)nc(N3CCOCC3)c2c1C	-0.5	279.1	0.0	58.3*	0.1	/	18.5	-2.5
CC1=NCC(C)c2ccccc21 (centres undefined)	/	/	/	/	-1.3	0.0	/	/
CCOc1cccc(OCCCNCCCOC)c1	3.4	226.5	0.3	92.5*	-2.3	/	4.4	-6.0
O=C(NCCc1ccc(S(=O)(=O)N2CCCC2)cc1)c1cccs1	-2.5	206.4	-0.4	87.4*	-3.0	/	1.0	0.9
C[C@@H]1CN([C@H](C)CO)C(=O)c2ccccc2-c2ccccc2CO[C@H]1CN(C)C(=O)CCN(C)C	/	/	/	/	/	-1.1	/	/
COC(=O)CSc1nc(N)c2c3c(sc2n1)CCCC3	-4.7	362.6	-0.9	3.9	0.0	/	/	/
CCNC(=O)/C(C#N)=C/c1c(N2CCN(Cc3ccc4c(c3)OCO4)CC2)nc2c(C)cccn2c1=O	/	265.6	/	57.2*	-1.0	0.1	3.6	-7.0
CO[C@@H]1CN(C)C(=O)c2ccc(NC(=O)C3CCOCC3)cc2OC[C@@H](C)N(Cc2nccs2)C[C@@H]1C	/	/	/	/	/	0.6	/	/
COc1ccc(S(=O)(=O)NC2CCCCC2)cc1-n1cnnn1	-1.9	834.3	1.1	56.3*	9.8	-0.1	-5.7	-8.8
CC(C)NC(=O)Nc1ccc2c(c1)CC(=O)N([C@@H](C)CO)C[C@H](C)[C@H](CN(C)Cc1ccccc1)O2	/	/	/	/	/	0.0	/	/
CCCc1nc2sc3c(c2c(=O)n1NC(=O)CCC(=O)OC)CCCC3	-2.3	398.6	2.5	-0.2	0.4	0.0	/	/
NS(=O)(=O)c1ccc(CCNS(=O)(=O)c2cccc3nsnc23)cc1	3.5	165.4	-0.6	61.5*	4.0	0.0	-7.5	-4.7
CC(=O)c1c(OC(=O)c2ccco2)c2ccccc2n1C	1.1	162.0	-0.8	63.2*	0.7	/	-2.5	5.7
CCOC(=O)C1=C(COC(=O)C(CC)c2ccccc2)NC(=O)NC1C (centres undefined)	-0.2	531.5	0.7	67.2*	1.1	-0.2	-2.7	-3.8
O=C(C[C@@H]1CC[C@@H]2[C@H](COC[C@H](O)CN2CC2CCCC2)O1)NCC1CC1	/	/	/	/	/	0.2	/	/
CCCC(=O)Nc1ccc2c(c1)C(=O)N(C)C[C@@H](OC)[C@@H](C)CN(S(=O)(=O)c1cn(C)cn1)[C@H](C)CO2	/	/	/	/	/	0.0	/	/
CCOC(=O)c1[nH]c2ccc(OC)cc2c1NC(C)=O	2.6	179.4	0.2	-5.1	-2.3	/	/	/
Cc1ccc(C(=O)NC(NCc2ccco2)C(Cl)(Cl)Cl)cc1 (centres undefined)	1.9	315.5	-0.6	55.0*	0.8	0.3	2.7	-2.4
C[C@H]1CCCCO[C@@H](CN(C)C(=O)c2ccccc2)[C@@H](C)CN([C@@H](C)CO)C(=O)c2cc(NC(=O)Nc3ccc(C(F)(F)F)cc3)ccc2O1	/	/	/	/	/	-0.1	/	/
C/C=C/c1cnc2c(c1)C(=O)N([C@@H](C)CO)C[C@H](C)[C@H](CN(C)C(=O)C1CC1)O2	/	/	/	/	/	-0.9	/	/
